The EternaBench riboswitch data

System: MS2 coat protein
Assay: apparent Kd, MS2 coat protein; higher = weaker binding; RNA-MaP array; FMN 200 µM where present
How it was run: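 Green signal from SNAP-549-labelled MS2 coat protein was normalised to red-channel RNA signal and to the median Fmax of control clusters. The protein was titrated from 0.7 or 1.5 nM, doubling to 3 µM, without and then with constant ligand, over designs transcribed by stalled E. coli RNA polymerase on Illumina sequencing-chip clusters, in 100 mM Tris-HCl pH 7.5, 80 mM KCl, 4 mM MgCl2, BSA, DTT, yeast tRNA and Tween-20. The apparent Kd is the median of filtered per-cluster binding-curve fits.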

[1] = designed as: OFF switch for flavin mononucleotide, no ligand
[2] = ligand present: flavin mononucleotide, designed as: OFF switch for flavin mononucleotide
[3] = designed as: ON switch for flavin mononucleotide, no ligand
[4] = ligand present: flavin mononucleotide, designed as: ON switch for flavin mononucleotide

| Sequence | apparent Kd [1] [nM] | apparent Kd [2] [nM] | apparent Kd [3] [nM] | apparent Kd [4] [nM] |
| --- | --- | --- | --- | --- |
| GUCAUUGACAAGAAGGCAAACAUGAGGAUCACCCAUGUUCUGCAUGUAUAUUGAGGAUAUUGCCAAUGCAUGUGGAUCACCCAA | 6.92 | 11 |  |  |
| GUCCGGCUGCCACAGGAUAUACGUGGAUCGACAUGAGGAUCACCCAUGUAUAUCCUAAUAAUUGCGUAGAAGGGUGGUCAGCCGG |  |  | 1040 | 109 |
| GUCGGAAACGACAAAAGUAGCAUAGGAGAAGGUCCAUUAAACAUGAGGAUCACCCAUGUAAUUGGGAAGGAUAUCCUAUGCUAC |  |  | 9.27 | 5.84 |
| GUCGGAAACGACAAGUCAGCUCGUGAGGAUAUACAAUAUUAAAAGAUCACAUGAGGAUCACCCAUGUAGAAGGCACGAGCUGAU | 31.7 | 442 |  |  |
| GUCGGGAUUACAUGAGGAUCACCCAUGUCAGAACGGGCAGUUAGAAGGUGCCAUUAGGGAGAGGGUAAGGAUAUAAUUUUUGGC |  |  | 12 | 10.4 |
| GUCGGGUCUCACGCGUCGGUCCACAUGAGGAUCACCCAUGUCAAGGAUAUAGCGUCUUCCGGGCGUUAGAAGGUGACCAUUGGC | 34.6 | 48.1 |  |  |
| GUCGUGAGACAGGAUAUCCAAUCUAAACACGAGGGAGAAGGGUCUACAUGAGGAUCACCCAUGUGGUCUCAAAA | 17.6 | 21.7 |  |  |
| GUCGUGCGGCUUUGCUGUACGAGUACAUGAGGAUCACCCAUGUAGGAUAUGGUUCGCUUUGCGUGCCAGAAGGGCGUGCGUUGU | 28.7 | 28.1 |  |  |
| GUCGUGUCAGGAUAUACGUUUGUUUCUUUUUUUGUUGUUUAGUAGAAGGGACAUGAGGAUCACCCAUGUUUGUU | 29.4 | 47.4 |  |  |
| GUCUUUUUACAGAAGGUGUUUAACAUGAGGAUCACCCAUGUACAAAAGGUUAAAUUUGAUAAUAACAAGGAUAUGUACUAAUCA |  |  | 292 | 184 |
| GUGAACCGUAGGUCGUUGGCUGCACAGGAUAUGAAGGCGUACAUGAGGAUCACCCAUGUUCCCUAUCAGAAGGGUGACAGGAAA |  |  | 6.81 | 5.41 |
| GUGAAGGUAGGAUAUACGAUAAUAUAGGGUAGAUAUAUAACACAUGAGGAUCACCCAUGUAGAAGGACCAAUUG | 34.2 | 122 |  |  |
| GUGAAGUGAGGAUAUACGAGAGAGGCUGAACCUGGAGAGAAGUAGAAGGCACAUGAGGAUCACCCAUGUUAGGA | 39.6 | 30.3 |  |  |
| GUGCACAUUCGAGGAUAUCGGAGAGGAGUCCUUCGAGAAGGCGAUUCGUGCUGUGUUAUUCUGGACAUGAGGAUCACCCAUGUG |  |  | 50.8 | 27.8 |
| GUGCAGGUAGGAUAUACGUGAGAGCCUUGUGGGCGUCUGGUACAUGAGGAUCACCCAUGUAGAAGGACCGGGCU | 21.3 | 77.5 |  |  |
| GUGCAUACGUGAGGAUAUGUAUUAGAUAGUGGUACAGAAGGCAUGUCAGAUGACAUGAGGAUCACCCAUGUUGGCAAAAUGCGC |  |  | 47.5 | 10.2 |
| GUGCCUUGGGAGAAGGUUACUAGCAAAGCUAUUAAAGGAUAUUCAUACCGGAAACGGACAUGAGGAUCACCCAUGUGGCACAAA |  |  | 1120 | 118 |
| GUGCGGUAGGAGAAGGACGGAGGCUUCAUUACAUACAUGAGGAUCACCCAUGUAGGAUAUCCUACCUCACGCGGCCUCCUCCUG | 6.44 | 6.79 |  |  |
| GUGGCCCAGGCACAGGAUAUGUUUCUCGUAACAUGAGGAUCACCCAUGUGCCUAUGAGAUUUAAUGCAGAAGGGUGCACGCCACG |  |  | 135 | 18.4 |
| GUGGCUGUUAGGCUUGCGCCGGCGACAGAAGGCCAACAUGAGGAUCACCCAUGUACAAAGACCAUGGAGGAUAUGUUGCCAGUG |  |  | 41.8 | 8.95 |
| GUGGGAAUCACAGGAUAUACAUGCGCCGCUUCGUUCUACAUGAGGAUCACCCAUGUGUGGUCCGUGUAGAAGGGUGUUUGUCAC |  |  | 45.6 | 30.1 |
| GUGGUACAUGAGGAUCACCCAUGUCAGGAUAUCGUGUGUUUUUUUUCGGCCGCGCGCGCGAGAAGGGACGUCUU | 21.6 | 21.6 |  |  |
| GUGGUACAUGAGGAUCACCCAUGUUAGGAUAUCGCGUGAGGUUUUACUUACACACACACGAGAAGGGACGUCUU | 47.5 | 36 |  |  |
| GUGGUCAGACAUGAGGAUCACCCAUGUGGAAUAAAUAAGGAGAAGGAUAUGAAAUAUAGGAUAUAUCAGAAGGUCUGGUUGGUG |  |  | 72.2 | 77.1 |
| GUGGUCAGACAUGAGGAUCACCCAUGUGGAAUAAAUAAGGAGAAGGAUAUGCAAUAUAGGAUAUAGCAGAAGGUCUGGUUGGUG |  |  | 80.1 | 92.7 |
| GUGGUCAGACAUGAGGAUCACCCAUGUGGAAUAAAUAAGGAGAAGGAUAUGGAAUAUAGGAUAUACCAGAAGGUUUGGUUGGUG |  |  | 112 | 116 |
| GUGGUGGGUUGAGGAUAUUGGUUGUUGUUGUCCCACAUGAGGAUCACCCAUGUGGGUUGUGGUUUUGAGAAGGUUGGUUGCUGG |  |  | 18.3 | 15.5 |
| GUGGUGUAGAUACAGGAUAUGUUGCUCGUAACAUGAGGAUCACCCAUGUAUCUAUGAGAAUAAAUGCAGAAGGGUGCACACCACU |  |  | 549 | 30.1 |

| Sequence | apparent Kd [1] [nM] | apparent Kd [2] [nM] | apparent Kd [3] [nM] | apparent Kd [4] [nM] |
| --- | --- | --- | --- | --- |
| GUGUACAGAGGAUAUACUCAUGGAGUUACGAAAGUAACUUCACAUGAGGAUCACCCAUGUAGAAGGCUGUACAC | 473 | 293 |  |  |
| GUGUACAGAGGAUAUACUUGAAUCUAGCGAAGCUAGGUUCGACAUGAGGAUCACCCAUGUAGAAGGCUGUACAC | 12.7 | 17.4 |  |  |
| GUGUACAUAUCAGGAUAUCUAUUUCCUACAUGAGGAUCACCCAUGUAGGUGAUCACCCAAGUAAAGGAGAAGGGAUAUGUAUAC |  |  | 78.7 | 24.5 |
| GUGUACGGAGGAUAUAUAUGGGCAGGCUGACCUGCAGCUUCACAUGAGGAUCACCCAUGUAGAAGGCUGUGCAC | 31.6 | 132 |  |  |
| GUGUACGGAGGAUAUAUGUGGCGAGCAUACGCUCGAGCUUCACAUGAGGAUCACCCAUGUAGAAGGCUGUGCAC | 19 | 102 |  |  |
| GUGUAGAUAGCAGGAUAUCUAUUUCCUACAUGAGGAUCACCCAUGUAGAUGAUCACCCAUGUAAAGGAGAAGGGCUAUCUAUAC |  |  | 367 | 165 |
| GUGUAGCAAGGAUAUACAUGAGGAUCACCCAUGUGAAUAAGAUAGAAUAAGAUAAAGUGUAGAAGGUGCAGUGU | 39 | 34.4 |  |  |
| GUGUAGUGAGGAUAUCGUUGUUAGGAGGAGAAGGUAGGAGGCGAGAAGGCACAUGAGGAUCACCCAUGUAUGAG | 35.1 | 23.7 |  |  |
| GUUAACGCAUGAGGAUAUGCUCACAUUUCAAGAGCAGAAGGUAUGUCUAUAGACAUGAGGAUCACCCAUGUAUUUAUCAUUGAA |  |  | 166 | 42.5 |
| GUUAAGGUAGGAUAUACGAUAAUAUAGGGUAGAAUUAUAACACAUGAGGAUCACCCAUGUAGAAGGACCAAUUG | 31.2 | 39.5 |  |  |
| GUUAAGUGAGGAUAUGGUGAGUAGUGCCUGAGCGCUGCUCACCAGAAGGCACAUGAGGAUCACCCAUGUAUAGC | 15.7 | 28 |  |  |
| GUUAAUUAGUGAGGAUAUACAGUAUUUAAUACUGUAGAAGGCACAAUCCUCAAGACAUGAGGAUCACCCAUGUGAUAAUAAGCU | 35.4 | 139 |  |  |
| GUUAAUUAGUGAGGAUAUACAUAAUUUAAUACUGUAGAAGGCACAAUCCUCAAGACAUGAGGAUCACCCAUGUGAUAAUAAGCU | 34.9 | 174 |  |  |
| GUUAGCGCAGGAUAUACAUGAGGAUCACCCAUGUCCUCAUGCGUUAAAGAGGUGAUCCGUAGAAGGGUGUAAAC | 180 | 250 |  |  |
| GUUAUGUGAGGAUAUAUGUAGGAAACUACAUUAAGGGUAUCACAUGAGGAUCACCCAUGUAGAAGGCGCGUAGC | 298 | 349 |  |  |
| GUUCCACAUGAGGAUCACCCAUGUGAGGAUAUGGAUUCGCUGGCCGUAGCCAGUGGAUCCAGAAGGCGCGUGAU | 77.4 | 96.6 |  |  |
| GUUGAGUGAGAGAAGGCCAGUUGGGAAAAUGAUCGACAGUGUACAGCGUGGAGGAUAUCUCAACAUGAGGAUCACCCAUGUAUA |  |  | 186 | 12.3 |
| GUUGGCGUAGAAGGAUAUUGGUGAUGCGUCUUGUACAUGAGGAUCACCCAUGUCACUCUGCACGCCGAGAAGGUCUGCAAAUGG |  |  | 110 | 87.6 |
| GUUGGUGUAGAAGGAUAUUGGUGAGGCGUCUUGUACAUGAGGAUCACCCAUGUCAUUCUGCACGCCGAGAAGGUCUGCAAUUGG |  |  | 67.9 | 57 |
| GUUUACGUGGAAGGAUAUACAUUUGACAUCCUGAUGCGCGCAAUACCCACAUGAGGAUCACCCAUGUAGAAGGUCUGCGAAAGA | 14.7 | 18.4 |  |  |
| GUUUCCACAGGAAGGAACACUCGGAGAAGGGCACAUGAGGAUCACCCAUGUGCGGCUCGUCACGUGCAGGAUAUUCGAUAUAGA | 7.2 | 17.5 |  |  |
| GUUUCGGGAGGAUAUGCGUGGAUUAUUUUCGUAUGUUGUUUACAUGAGGAUCACCCAUGUAGAAGGUCUGGAGC | 42.8 | 228 |  |  |
| GUUUUCGCAUGAGGAUAUGCUCGCAUUUCAAGAGCAGAAGGUAUGUCUAUAGACAUGAGGAUCACCCAUGUAUUUAACUUUGAA |  |  | 232 | 44.5 |
| GUUUUUUUUAGUUCAUACUAUAUGAUAGAAGGUGAAAUAUAGACAUGAGGAUCACCCAUGUAAUUCAAGGAUAUGUAGUUACUC |  |  | 35.1 | 24.3 |
| UAAAACCUAGGAUAUACAUGAGGAUCACCCAUGUUCGAAGGAGCCCAAGUGACUUCUAGUAGAAGGAGGGCGAA | 18.8 | 23 |  |  |
| UAAAAGACUAGUAUGGUAACCUUCACAUGAGGAUCACCCAUGUAGGAUAUGAGCAGAAAAUCUGCUCAGAAGGACAUGCUAGUC | 3.73 | 4.25 |  |  |
| UAAAAUUUAUGAUAUUAUGACAGUAGAAGGCUAUACAUGUUGAUACAUGAGGAUCACCCAUGUAUAGAGGAUAUAUACAUUUAU | 845 | 832 |  |  |
